Published values of several laboratories.
Each line is one published result; the experiments were not run side by side.
Target: D(4) dopamine receptor (DRD4, Homo sapiens, UniProt P21917)
Method: radioligand
One construct used (P21917 1-419): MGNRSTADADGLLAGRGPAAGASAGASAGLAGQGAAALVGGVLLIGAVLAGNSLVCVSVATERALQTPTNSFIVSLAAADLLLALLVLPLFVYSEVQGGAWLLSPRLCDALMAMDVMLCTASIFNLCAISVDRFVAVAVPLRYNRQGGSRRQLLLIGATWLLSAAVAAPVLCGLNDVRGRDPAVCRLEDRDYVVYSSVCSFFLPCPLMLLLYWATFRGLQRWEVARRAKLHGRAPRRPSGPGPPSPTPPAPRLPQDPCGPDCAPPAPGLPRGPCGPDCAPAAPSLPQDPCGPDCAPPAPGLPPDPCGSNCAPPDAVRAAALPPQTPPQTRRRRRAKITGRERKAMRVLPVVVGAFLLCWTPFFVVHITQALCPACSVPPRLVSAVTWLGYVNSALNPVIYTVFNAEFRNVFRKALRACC

SMILES	test	Ki [nM]
CCCCCCCCCCCCNCCCc1ccc([N+](=O)[O-])cc1	ligand displacement	1800
CCN(CC)c1ccc(C2Nc3ccc(C(=O)c4ccccc4)cc3NC3=C2C(=O)CC(C)(C)C3)cc1 (centres unmarked)	cell-free assay	1530
Oc1ccc(CCC2=NCCN2CCc2ccccc2)cc1	ligand displacement	> 10000
O=C1c2ccccc2CCCN1CCCCN1CCN(c2ccccn2)CC1	ligand displacement	6.5
c1ccc(CCC2=NCCN2CCc2ccccc2)cc1	ligand displacement	758
CCCCN1CCC(COC(=O)c2ccc(N)c(OCF)c2)CC1	cell-free assay	> 10000
Cc1ccc(OC[C@@H]2CN(CCN3CCc4ccccc43)CCO2)cn1	ligand displacement	503
CCCCCCCNCCCc1ccccc1	ligand displacement	390
CCOc1c(O)cc(Br)c2c1CN1CCc3cc(OCC(F)F)c(O)cc3[C@@H]1C2	cell-free assay	2720
COc1ccc2c(c1)C(=O)N(CCCN1CCN(c3ccccc3OC)CC1)C2	ligand displacement	8.4
Oc1cccc(CCC2=NCCN2CCc2ccccc2)c1	ligand displacement	589
